# Experimental data as given in article PMC2834294 (Chemistry & biology, 2010).
# Tests used:
# cochlear hair cells = experiment: Recording from acutely isolated cochlear hair cells; format: cell-based, rat; conditions: up-to 100 µM; in SBS, SN-2 also in ELS
# [1] = test system: melanocytes expressing dynamin; experiment: Calcium imaging, melanocytes transfected with wild type dynamin; format: cell-based, human; conditions: 30 µM
# Summary of the method: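 Human epidermal melanocytes (medium 254 plus HMGS) were transfected with wild-type dynamin, DynK44A or YFP control. Intracellular Ca2+ was imaged after applying compounds at 30 µM each. Data are mean ± SEM from at least 3 independent experiments of 20–30 cells each.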
# danio rerio TRPN1 = danio rerio TRPN1 (Danio rerio, UniProt Q7T1G6); format: cell-based
# Summary of the method: (§1)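 HEK293 lines stably expressed YFP-fused human TRPML3 or zebrafish TRPN1 (G418 0.8 mg/ml, twice subcloned) and were plated at 1,500 cells/well for 23 h at 37 °C. After Fluo-8 loading (1 h 37 °C, 30 min RT), a 5 s basal read and 120 s post-addition read were taken. Max/basal ratios were normalized to DMSO and carbachol (87 µM).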
# TRPML3 [2] = target: T1, TRPML3 (Homo sapiens, UniProt Q8TDD5); experiment: Fura-2 calcium imaging, HEK293 cells transiently expressing TRPML3; format: cell-based
# T1 sequence (Q8TDD5 1-553): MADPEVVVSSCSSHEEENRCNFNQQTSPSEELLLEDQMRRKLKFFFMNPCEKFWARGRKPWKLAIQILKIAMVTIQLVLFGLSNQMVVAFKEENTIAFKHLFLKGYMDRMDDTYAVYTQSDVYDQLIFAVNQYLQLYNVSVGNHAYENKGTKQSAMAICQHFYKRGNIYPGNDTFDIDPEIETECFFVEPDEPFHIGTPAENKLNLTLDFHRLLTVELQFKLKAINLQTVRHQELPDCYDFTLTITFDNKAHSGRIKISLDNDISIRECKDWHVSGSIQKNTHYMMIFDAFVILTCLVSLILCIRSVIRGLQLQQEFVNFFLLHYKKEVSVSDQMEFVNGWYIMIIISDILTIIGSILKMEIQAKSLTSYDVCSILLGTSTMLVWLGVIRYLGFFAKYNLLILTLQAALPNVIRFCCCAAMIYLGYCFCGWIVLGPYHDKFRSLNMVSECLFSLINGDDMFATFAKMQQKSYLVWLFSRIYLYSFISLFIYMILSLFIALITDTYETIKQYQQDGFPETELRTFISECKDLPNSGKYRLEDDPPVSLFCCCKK
# Summary of the method: (§2)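 HEK293 cells were transiently transfected (Genejammer) with the human channel construct or YFP control and measured 24 h later. Cells on glass coverslips were loaded with 4 µM fura-2-AM in bath solution (mM: 138 NaCl, 6 KCl, 2 MgCl2, 2 CaCl2, 10 HEPES, 5.5 D-glucose; pH 7.4). Compounds were applied at 10 µM and the F340/F380 ratio recorded. Values are mean ± SEM, n≥3.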
# [3] = test system: primary human epidermal melanocytes; experiment: Calcium imaging in primary human epidermal melanocytes; format: cell-based; conditions: concentrations up-to 100 µM; SN-2 at 30 µM and 100 µM
# Summary of the method: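 Primary neonatal human epidermal melanocytes were cultured in medium 254 with HMGS at 37 °C and 5% CO2. Intracellular Ca2+ was imaged after applying compounds at 100 µM, with one compound also at 30 µM. Data are mean ± SEM from more than 3 independent experiments of 20–30 cells each.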
# TRPML1(NC) = TRPML1(NC) (Homo sapiens, UniProt Q9GZU1); experiment: Fura-2 calcium imaging, HEK293 cells expressing TRPML1; format: cell-based; conditions: 10 µM, plasma membrane-localized TRPML1 variant
# Summary of the method: as §2
# TRPML3 [4] = target: T1, TRPML3; experiment: Whole-cell patch-clamp with intracellular application; format: cell-based
# TRPML3 [5] = target: T1, TRPML3; experiment: Excised; format: cell-based
# TRPML2 = target: T2, TRPML2 (Homo sapiens, UniProt Q8IZK6); experiment: Fura-2 calcium imaging, HEK293 cells expressing TRPML2; format: cell-based; conditions: 10 µM
# T2 sequence (Q8IZK6 1-566): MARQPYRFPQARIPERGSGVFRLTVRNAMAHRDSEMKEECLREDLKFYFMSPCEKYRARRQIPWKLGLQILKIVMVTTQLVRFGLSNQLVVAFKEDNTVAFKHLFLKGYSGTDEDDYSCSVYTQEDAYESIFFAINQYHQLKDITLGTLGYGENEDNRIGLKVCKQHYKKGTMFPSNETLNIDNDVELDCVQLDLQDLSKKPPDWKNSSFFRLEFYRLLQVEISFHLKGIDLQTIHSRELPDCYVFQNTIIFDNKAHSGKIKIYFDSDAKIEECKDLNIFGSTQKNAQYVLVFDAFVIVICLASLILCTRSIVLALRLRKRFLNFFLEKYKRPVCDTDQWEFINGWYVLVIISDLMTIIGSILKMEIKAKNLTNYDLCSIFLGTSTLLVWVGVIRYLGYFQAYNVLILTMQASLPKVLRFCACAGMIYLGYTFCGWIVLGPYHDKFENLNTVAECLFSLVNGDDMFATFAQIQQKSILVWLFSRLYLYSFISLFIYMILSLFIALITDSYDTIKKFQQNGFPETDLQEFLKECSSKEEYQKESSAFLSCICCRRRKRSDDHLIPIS
# Summary of the method: as §2
# TRPML3 [6] = target: T1, TRPML3; format: cell-based; conditions: HEK293, read-out: Max % Activation (TRPML3)
# Summary of the method: as §1
# [7] = target: T3, TRPML3 coexpressed with TRPML1 (Homo sapiens, UniProt Q8TDD5); experiment: Calcium imaging, HEK293 cells coexpressing TRPML3 with TRPML1; format: cell-based; conditions: 10 µM
# T3 sequence (Q8TDD5 1-553): T1 sequence (Q8TDD5 1-553)
# Summary of the method: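 Human TRPML3 and TRPML1 were transiently coexpressed in HEK293 cells (Genejammer) and imaged 24 h post-transfection. Cells on glass coverslips were loaded with 4 μM fura-2-AM in bath solution (mM: 138 NaCl, 6 KCl, 2 MgCl₂, 2 CaCl₂, 10 HEPES, 5.5 D-glucose, pH 7.4) and read on a monochromator imaging system. Test compound was 10 μM. Mean ± SEM, n≥3 independent experiments, 20–30 cells each.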
# Chain of danio rerio TRPN1 (Q7T1G6 1-1614): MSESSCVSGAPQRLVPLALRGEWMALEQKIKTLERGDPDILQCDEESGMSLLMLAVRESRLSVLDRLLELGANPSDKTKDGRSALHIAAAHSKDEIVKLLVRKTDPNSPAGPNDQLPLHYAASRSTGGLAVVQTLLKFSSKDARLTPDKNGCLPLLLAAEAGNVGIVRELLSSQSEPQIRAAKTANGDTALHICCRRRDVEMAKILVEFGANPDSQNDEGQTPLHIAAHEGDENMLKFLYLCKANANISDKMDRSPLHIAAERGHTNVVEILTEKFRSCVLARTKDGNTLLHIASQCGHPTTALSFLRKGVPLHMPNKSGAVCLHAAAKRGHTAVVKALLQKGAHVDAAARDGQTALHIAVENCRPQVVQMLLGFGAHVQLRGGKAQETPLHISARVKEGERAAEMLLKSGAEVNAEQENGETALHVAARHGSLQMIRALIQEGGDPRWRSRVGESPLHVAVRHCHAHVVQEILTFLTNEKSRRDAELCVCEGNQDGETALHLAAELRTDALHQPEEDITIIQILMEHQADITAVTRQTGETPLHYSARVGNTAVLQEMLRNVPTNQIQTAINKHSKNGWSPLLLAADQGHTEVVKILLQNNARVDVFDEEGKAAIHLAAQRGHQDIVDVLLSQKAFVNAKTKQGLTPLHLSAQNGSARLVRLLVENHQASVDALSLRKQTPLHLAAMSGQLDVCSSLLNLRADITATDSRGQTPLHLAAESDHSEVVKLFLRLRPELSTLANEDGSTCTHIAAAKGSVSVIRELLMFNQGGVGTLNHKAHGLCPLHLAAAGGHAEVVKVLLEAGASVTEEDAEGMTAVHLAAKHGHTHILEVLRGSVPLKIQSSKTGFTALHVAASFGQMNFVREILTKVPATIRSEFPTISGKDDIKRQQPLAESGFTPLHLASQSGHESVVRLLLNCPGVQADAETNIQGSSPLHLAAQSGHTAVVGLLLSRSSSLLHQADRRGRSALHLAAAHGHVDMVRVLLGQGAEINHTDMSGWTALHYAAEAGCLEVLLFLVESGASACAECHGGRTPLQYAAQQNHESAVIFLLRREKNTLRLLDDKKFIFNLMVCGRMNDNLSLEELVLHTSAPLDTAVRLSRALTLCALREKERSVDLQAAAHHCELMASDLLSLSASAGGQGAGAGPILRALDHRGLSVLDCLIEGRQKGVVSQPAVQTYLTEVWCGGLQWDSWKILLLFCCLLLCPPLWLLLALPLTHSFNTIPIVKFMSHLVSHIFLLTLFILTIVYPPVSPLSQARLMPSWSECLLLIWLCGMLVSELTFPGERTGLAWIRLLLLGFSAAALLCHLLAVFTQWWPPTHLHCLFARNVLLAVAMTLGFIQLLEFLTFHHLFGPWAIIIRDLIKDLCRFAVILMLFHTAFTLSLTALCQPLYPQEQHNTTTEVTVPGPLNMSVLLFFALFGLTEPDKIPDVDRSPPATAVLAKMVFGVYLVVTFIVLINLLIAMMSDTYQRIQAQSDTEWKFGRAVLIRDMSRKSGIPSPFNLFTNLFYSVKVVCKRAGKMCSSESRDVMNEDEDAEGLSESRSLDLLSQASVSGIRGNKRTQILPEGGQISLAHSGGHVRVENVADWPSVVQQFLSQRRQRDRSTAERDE
# Chain of TRPML1(NC) (Q9GZU1 17-572 limits assumed): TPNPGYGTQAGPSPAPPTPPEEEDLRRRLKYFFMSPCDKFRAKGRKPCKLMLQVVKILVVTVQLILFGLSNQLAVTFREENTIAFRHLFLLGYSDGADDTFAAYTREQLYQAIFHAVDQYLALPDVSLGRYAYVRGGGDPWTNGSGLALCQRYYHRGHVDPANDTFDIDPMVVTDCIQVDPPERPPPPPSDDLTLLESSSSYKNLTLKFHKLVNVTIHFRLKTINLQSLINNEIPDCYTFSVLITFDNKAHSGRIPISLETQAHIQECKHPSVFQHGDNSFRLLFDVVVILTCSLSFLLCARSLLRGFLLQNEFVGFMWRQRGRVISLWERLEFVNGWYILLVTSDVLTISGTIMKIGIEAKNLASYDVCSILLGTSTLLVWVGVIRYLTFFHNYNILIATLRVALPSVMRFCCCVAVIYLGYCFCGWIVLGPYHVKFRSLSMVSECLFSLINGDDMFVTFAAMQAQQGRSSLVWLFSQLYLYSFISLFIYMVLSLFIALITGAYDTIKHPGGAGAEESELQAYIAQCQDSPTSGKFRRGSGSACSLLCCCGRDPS
compound,measurement,setting,value
"Cc1cc(C)c(C2=NOC3C4CCC(C4)C23)c(C)c1 (stereo not drawn) [SN-2, 5-mesityl-3-oxa-4-azatricyclo[5.2.1.0∼2,6∼]dec-4-ene]",TRPML3 channel activity in cochlear hair cells,cochlear hair cells,"Neither compound at concentrations of up-to 100 µM, with or without endolymph-like extracellular solution, elicited TRPML3 channel activity"
same,response in melanocytes expressing wild type dynamin,[1],reduction of the response
same,EC50,danio rerio TRPN1,> 29.9 µM
same,Emax,"danio rerio TRPN1; HEK293, read-out: Max % Activation (Control)",3 ± 1%
same,⊗F340/F380 (TRPML3),"TRPML3 [2]; 10 µM compound, mean ±SEM (n≥3)",1.08 ±0.05
same,kinetics of intracellular calcium increase,TRPML3 [2]; TRPML3-transfected HEK293 cells,much more rapid increase than the other compounds
same,[Ca2+]i response in primary human epidermal melanocytes,[3],elicited a stronger response
same,activation of mutant TRPML1(NC) isoform,TRPML1(NC),did not show any activity
same,cell membrane permeability,TRPML3 [4]; inferred from intracellular infusion experiment,not cell permeant
same,response to intracellular application (infusion),"TRPML3 [4]; whole-cell, −80 mV",did not elicit a response when infused into the cells
same,conductance of TRPML3 channels,"TRPML3 [5]; activated with 10 µM SN-2, at −80 mV, estimate",approximately 10 pS
same,TRPML3 activity in excised patches,TRPML3 [5]; patches held at −80 mV,markedly increased TRPML3 activity
same,response in HEK293 cells expressing TRPML2,TRPML2,did not show any activity
same,Emax,TRPML3 [6],149 ± 11%
same,calcium imaging response when TRPML1 was coexpressed with TRPML3,[7],strong reduction of the calcium imaging responses
